For 17 compounds, inhibition, IC50 and Activity results are on record in ChEMBL document CHEMBL1157170, “Novel 5-azaindolocarbazoles as cytotoxic agents and Chk1 inhibitors” (Bioorg Med Chem, 2008).

Test [1] deals with T1, Serine/threonine-protein kinase Chk1 (Homo sapiens) (UniProt O14757).
T1 sequence (whole entry): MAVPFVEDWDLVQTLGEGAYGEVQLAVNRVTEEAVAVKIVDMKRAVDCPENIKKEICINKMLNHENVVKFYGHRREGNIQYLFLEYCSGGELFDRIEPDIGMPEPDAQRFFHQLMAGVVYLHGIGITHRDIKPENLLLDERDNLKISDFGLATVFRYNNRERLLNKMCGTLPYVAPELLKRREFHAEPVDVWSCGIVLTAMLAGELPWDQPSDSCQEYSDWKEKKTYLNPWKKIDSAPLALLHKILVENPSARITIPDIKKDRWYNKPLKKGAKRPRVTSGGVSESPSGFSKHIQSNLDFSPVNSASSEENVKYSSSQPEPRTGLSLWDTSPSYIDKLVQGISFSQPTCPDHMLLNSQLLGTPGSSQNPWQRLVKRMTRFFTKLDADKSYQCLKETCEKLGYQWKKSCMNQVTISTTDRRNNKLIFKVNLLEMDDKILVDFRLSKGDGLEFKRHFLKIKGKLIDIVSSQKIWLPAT
The experiment in a line: Inhibition of human Chk1 expressed in sf9-baculovirus system at 10 uM.

In test [2] the test system is L1210. Briefly: Antiproliferative activity against mouse L1210 cells after 48 hrs by microculture tetrazolium assay. It counts as functional, cell-based. The conditions noted are these: L1210, 48 h. The gist of the method: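 L1210 cells grown in RPMI 1640 with 10% fetal calf serum, 2 mM L-glutamine, penicillin/streptomycin and 10 mM Hepes (pH 7.4). Exposed for 48 h (four doubling times) to nine serial dilutions, each in triplicate. Read-out was microculture tetrazolium assay. IC50 is the concentration that cut optical density by 50% versus untreated controls.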

For test [3], the system named is L1210. Briefly: Toxicity against mouse L1210 cells at 20 uM. The test is classed as functional, cell-based.
In test [4] the target is T2, Serine/threonine-protein kinase Chk1 (Homo sapiens, UniProt O14757).
T2 sequence (O14757 whole entry): T1 sequence (whole entry)
The experiment in a line: Inhibition of human Chk1 expressed in sf9-baculovirus system. The gist of the method:
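Kinase was GST-tagged Chk1 purified from extracts of Sf9 cells infected with a GST-Chk1 baculovirus. Assay format followed a published method.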

For a further test, the system named is HT-29. The experiment in a line: Antiproliferative activity against human HT29 cells after 96 hrs by microculture tetrazolium assay. The note with it: HT-29, 96 h.
For test [5], the system named is L1210. The experiment in a line: Cell cycle arrest in mouse L1210 cells by accumulation at G2M phase at 1 uM after 21 hrs by flow cytometry. The test is classed as functional. The method in brief:
(§1)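 L1210 cells at 2.5 × 10⁵ cells/mL incubated 21 h with various compound concentrations. Fixed in 70% ethanol, washed, then stained 30 min in D-PBS containing RNAse and propidium iodide. DNA content analysed by flow cytometry.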

The test system of test [6] is L1210. The experiment in a line: Cell cycle arrest in mouse L1210 cells by accumulation at G1 phase at 1 uM after 21 hrs by flow cytometry. The test is classed as functional. The gist of the method:
as §1

For test [7], the system named is L1210. The experiment in a line: Cell cycle arrest in mouse L1210 cells by accumulation at G2M phase at 5 uM after 21 hrs by flow cytometry. The test is classed as functional. The gist of the method: as §1

The source made the active and inactive calls. No cut-off for these calls is given here. Where only a bound is given, the exact number is not on record here.

Take `CN1C(=O)c2c(c3c4cnccc4[nH]c3c3[nH]c4cc(O)ccc4c23)C1=O`: the inhibition in test [1] stood at 66.6%. Besides, the IC50 in the test on L1210 [2] came out at 2.7 µM; in test [4], 5 µM; in the test with HT-29, 16.2 µM. For the same compound, in the test with L1210 [3], the result was Active.
On to `O=C1NC(=O)c2c1c1c3cnccc3[nH]c1c1[nH]c3ccc(O)cc3c21`, for which the inhibition in test [1] is 99.1%. Moreover, the values for the IC50 (in the test on L1210 [2]; in test [4]; in the test on HT-29) were 80.7 µM, 0.027 µM and greater than 100 µM, respectively.
In test [1], `O=C1NC(=O)c2c1c1c3ccc(O)cc3[nH]c1c1[nH]c3ccncc3c21` returned an inhibition of 98.7%. Besides, the concentration for half-maximal inhibition (IC50) in the test on L1210 [2] is 3.3 µM; in test [4], 0.014 µM; in the test with HT-29, greater than 100 µM.
`CN1C(=O)c2c(c3c4ccccc4n([C@@H]4O[C@H](CO)[C@@H](O)[C@H](O)[C@H]4O)c3c3[nH]c4cc[n+](Cc5ccccc5)cc4c23)C1=O`: the inhibition in test [1] was found to be 51.4%. Moreover, the IC50 in the test on L1210 [2] was 12.8 µM; in the test on HT-29, 63.7 µM.
`CN(C)CCN1C(=O)c2c(c3c4cc(OCc5ccccc5)ccc4[nH]c3c3[nH]c4ccncc4c23)C1=O`: the inhibition in test [1] was 17.6%. In addition, the IC50 in the test on L1210 [2] turned out to be 16.3 µM; with HT-29 it was 19.5 µM.
Consider `CN(C)CCN1C(=O)c2c(c3c4cc5c(cc4[nH]c3c3[nH]c4ccncc4c23)OCO5)C1=O`, for which, in test [1], the inhibition stood at 6.7%. For the same compound, the half-inhibitory concentration (IC50) with L1210 [2] was determined as 0.195 µM; with HT-29, 1.76 µM. In the test with L1210 [5], the Activity was found to be 62%.
For `O=C1NC(=O)c2c1c1c3cnccc3[nH]c1c1[nH]c3ccc(OCc4ccccc4)cc3c21`, the inhibition in test [1] came out at 90.6%. In addition, the 50% inhibitory concentration (IC50) turned out to be 1.5 µM with L1210 [2], 1.32 µM in test [4] and 7.6 µM in the test on HT-29.
The compound `CN(C)CCN1C(=O)c2c(c3c4cc(O)ccc4[nH]c3c3[nH]c4ccncc4c23)C1=O` registered an inhibition in test [1] of 48.9%. Also, the 50% inhibitory concentration (IC50) with L1210 [2] came out at 2.6 µM; in the test with HT-29, 50.9 µM.
In the case of `O=C1NC(=O)c2c1c1c3ccccc3[nH]c1c1[nH]c3ccncc3c21`, the inhibition in test [1] is 98.6%. The figures for the 50% inhibitory concentration (IC50) (in the test with L1210 [2]; in test [4]; in the test on HT-29) were 0.6 µM, 5 µM and 1.5 µM, respectively. The compound also came in with an Activity in the test with L1210 [6] of 60%.
As for `CN(C)CCN1C(=O)c2c(c3c4cnccc4[nH]c3c3[nH]c4cc(OCc5ccccc5)ccc4c23)C1=O`, the inhibition in test [1] worked out at 32.7%. The values for the concentration for half-maximal inhibition (IC50) with L1210 [2] and with HT-29 were 1.4 µM and 2.9 µM, respectively.
Taken in the same sequence, the figures for `CN(C)CCN1C(=O)c2c(c3c4cnccc4[nH]c3c3[nH]c4ccccc4c23)C1=O` were 49.4%, 0.47 µM and 3.8 µM.
For `CN1C(=O)c2c(c3c4cc(O)ccc4[nH]c3c3[nH]c4ccncc4c23)C1=O`, in that order: 38.5%, 11.9 µM and greater than 100 µM.
The compound `O=C1NC(=O)c2c1c1c3ccc(OCc4ccccc4)cc3[nH]c1c1[nH]c3ccncc3c21` showed an inhibition in test [1] of 95.9%. For the same compound, the half-maximal inhibitory concentration (IC50) with L1210 [2] amounted to 1.1 µM; in test [4], 0.072 µM; with HT-29, 32.4 µM. The compound also gave an Activity in the test with L1210 [7] of 43%.
`CC(=O)OC[C@H]1O[C@@H](n2c3ccccc3c3c4c(c5c6c[n+](Cc7ccccc7)ccc6[nH]c5c32)C(=O)N(C)C4=O)[C@H](OC(C)=O)[C@@H](OC(C)=O)[C@@H]1OC(C)=O` registered an inhibition in test [1] of 46.5%. The IC50 in the test with L1210 [2] was 14.3 µM; with HT-29, greater than 100 µM.
In turn, `CN1C(=O)c2c(c3c4cnccc4[nH]c3c3[nH]c4cc(OCc5ccccc5)ccc4c23)C1=O` displayed an inhibition in test [1] of 27%. Further, the IC50 was 0.6 µM in the test on L1210 [2] and 2 µM with HT-29.
For `CN1C(=O)c2c(c3c4cc5c(cc4[nH]c3c3[nH]c4ccncc4c23)OCO5)C1=O`, in that order: 26.7%, 0.495 µM and 3.35 µM.
Consider `CN1C(=O)c2c(c3c4ccccc4n([C@@H]4O[C@H](COCc5ccccc5)[C@@H](OCc5ccccc5)[C@H](OCc5ccccc5)[C@H]4OCc4ccccc4)c3c3[nH]c4ccncc4c23)C1=O`, for which, in test [1], the inhibition stood at 49%. Further, the IC50 in the test with L1210 [2] was greater than 100 µM.
